A word on the IC50: it is the point on the concentration scale where inhibition reaches its midpoint. One may read the bioavailability as dose-corrected exposure relative to a reference, in per cent. A word on the half-life: it is the time in which the quantity being followed falls by half.

The target of one data set is Integrin alpha-4/beta-1 (Homo sapiens, UniProt P05556+P13612). In words: Inhibition of integrin alpha4beta1-mediated Jurkat cell adhesion to VCAM-1 by FACS analysis. In kind it is cell-based. In outline:
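α4β1-positive Jurkat cells were incubated with recombinant soluble VCAM-1, and binding of this ligand was measured by flow cytometry (FACS).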
(Flow cytometry measures light scatter and fluorescence of single cells or particles in a stream.)

Data set [1] is described as follows: Bioavailability in cynomolgus monkey at 3 mg/kg, iv and 10 mg/kg, po. Type of data set: ADME, organism-based, Macaca fascicularis. To be noted: in vivo. In outline: (§1)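 Male monkeys in each arm; the compound was given at 3 mg/kg intravenously and at 10 mg/kg orally.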
The nature of data set [2]: Clearance in Beagle dog at 3 mg/kg, iv and 10 mg/kg, po. Type of data set: ADME, organism-based, Canis lupus familiaris. The conditions noted are these: in vivo. In outline:
(§2)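 Male dogs in each arm; the intravenous arm used 3 mg/kg and the oral arm 10 mg/kg.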

Data set [3] is described as follows: Bioavailability in Sprague-Dawley rat at 10 mg/kg, iv and po. Type of data set: ADME, organism-based. To be noted: in vivo. In a few lines:
(§3)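 Male rats in each arm; the compound was given at 10 mg/kg both intravenously and orally, with parameters taken from these two arms.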

Data set [4] can be described thus: Half life in Sprague-Dawley rat at 10 mg/kg, iv and po. Type of data set: ADME, organism-based. On the set-up: dose 10 mg/kg, route oral. The conditions noted are these: in vivo. In a few lines:
as §3

The test system of data set [5] is Ovis aries. The data set is described as follows: Antiasthamatic activity in sheep asthma model assessed as prevention of carbachol-induced hyperresponsiveness at 1 mg/kg, po. In kind it is functional, organism-based. Also noted: dose 1 mg/kg.
Data set [6] can be described thus: Bioavailability in Beagle dog at 3 mg/kg, iv and 10 mg/kg, po. In kind it is ADME, organism-based, Canis lupus familiaris. The conditions noted are these: in vivo. In a few lines:
as §2

Data set [7] relates to Ovis aries. In words: Antiasthamatic activity in sheep asthma model assessed as prevention of carbachol-induced hyperresponsiveness at 0.3 mg/kg, po. Type of data set: functional, organism-based. Also noted: dose 0.3 mg/kg.
For a further data set, the system named is Rattus norvegicus. In words: Volume of distribution in Sprague-Dawley rat at 10 mg/kg, iv and po. Type of data set: ADME, organism-based. On the set-up: dose 10 mg/kg, route oral. To be noted: in vivo. In a few lines: as §3
A short description of data set [8]: Clearance in cynomolgus monkey at 3 mg/kg, iv and 10 mg/kg, po. Type of data set: ADME, organism-based, Macaca fascicularis. To be noted: in vivo. In outline: as §1
Data set [9] can be described thus: Volume of distribution in cynomolgus monkey at 3 mg/kg, iv and 10 mg/kg, po. Type of data set: ADME, organism-based, Macaca fascicularis. To be noted: in vivo. In outline: as §1
The nature of data set [10]: Half life in Beagle dog at 3 mg/kg, iv and 10 mg/kg, po. In kind it is ADME, organism-based, Canis lupus familiaris. To be noted: in vivo. In a few lines: as §2
Data set [11] in a line: Half life in cynomolgus monkey at 3 mg/kg, iv and 10 mg/kg, po. Type of data set: ADME, organism-based, Macaca fascicularis. The conditions noted are these: in vivo. In a few lines:
as §1

A short description of data set [12]: Volume of distribution in Beagle dog at 3 mg/kg, iv and 10 mg/kg, po. Type of data set: ADME, organism-based, Canis lupus familiaris. To be noted: in vivo. In outline:
as §2

The subject of data set [13] is Ovis aries. In words: Antiasthamatic activity in po dosed sheep asthma model assessed as prevention of carbachol-induced late phase hyperresponsiveness. In kind it is functional. To be noted: read-out: MED.
Data set [14] can be described thus: Oral bioavailability in Sprague-Dawley rat at 10 mg/kg. The conditions noted are these: in vivo. Type of data set: ADME, organism-based.
The nature of data set [15]: Drug excretion in Sprague-Dawley rat bile at 10 mg/kg, po. In kind it is ADME, organism-based. Also noted: dose 10 mg/kg, route oral. To be noted: read-out: Activity.
The test system of data set [16] is Ovis aries. In words: Antiasthamatic activity in po dosed sheep asthma model assessed as prevention of carbachol-induced early phase hyperresponsiveness. Type of data set: functional. The conditions noted are these: read-out: MED.

Active and inactive are the calls of the source. The rule behind the calls is not given here. Some results are limits rather than exact numbers.

Integrin alpha-4/beta-1, sequence (P05556 whole entry): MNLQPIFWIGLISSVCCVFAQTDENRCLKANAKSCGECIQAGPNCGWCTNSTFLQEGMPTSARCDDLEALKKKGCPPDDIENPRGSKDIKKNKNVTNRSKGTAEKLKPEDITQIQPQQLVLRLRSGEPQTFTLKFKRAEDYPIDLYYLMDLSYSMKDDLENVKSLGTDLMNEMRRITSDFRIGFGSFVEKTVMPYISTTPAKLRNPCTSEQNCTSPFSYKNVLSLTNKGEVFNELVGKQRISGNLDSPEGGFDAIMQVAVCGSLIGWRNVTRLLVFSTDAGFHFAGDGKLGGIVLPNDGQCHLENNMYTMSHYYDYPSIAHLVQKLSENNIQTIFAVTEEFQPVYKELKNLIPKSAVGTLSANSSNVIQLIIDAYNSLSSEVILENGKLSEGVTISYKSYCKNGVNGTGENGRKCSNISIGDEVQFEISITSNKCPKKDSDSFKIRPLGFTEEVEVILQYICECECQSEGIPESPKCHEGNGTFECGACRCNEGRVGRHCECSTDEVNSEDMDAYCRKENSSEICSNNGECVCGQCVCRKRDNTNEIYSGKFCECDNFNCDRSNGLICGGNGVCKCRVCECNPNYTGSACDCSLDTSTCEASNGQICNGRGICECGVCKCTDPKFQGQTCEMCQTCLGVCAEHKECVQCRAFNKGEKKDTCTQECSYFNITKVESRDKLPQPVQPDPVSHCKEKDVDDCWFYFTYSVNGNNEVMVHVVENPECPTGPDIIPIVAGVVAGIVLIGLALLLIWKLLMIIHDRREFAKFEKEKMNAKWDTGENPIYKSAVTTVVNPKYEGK
Integrin alpha-4/beta-1, sequence (P13612 whole entry): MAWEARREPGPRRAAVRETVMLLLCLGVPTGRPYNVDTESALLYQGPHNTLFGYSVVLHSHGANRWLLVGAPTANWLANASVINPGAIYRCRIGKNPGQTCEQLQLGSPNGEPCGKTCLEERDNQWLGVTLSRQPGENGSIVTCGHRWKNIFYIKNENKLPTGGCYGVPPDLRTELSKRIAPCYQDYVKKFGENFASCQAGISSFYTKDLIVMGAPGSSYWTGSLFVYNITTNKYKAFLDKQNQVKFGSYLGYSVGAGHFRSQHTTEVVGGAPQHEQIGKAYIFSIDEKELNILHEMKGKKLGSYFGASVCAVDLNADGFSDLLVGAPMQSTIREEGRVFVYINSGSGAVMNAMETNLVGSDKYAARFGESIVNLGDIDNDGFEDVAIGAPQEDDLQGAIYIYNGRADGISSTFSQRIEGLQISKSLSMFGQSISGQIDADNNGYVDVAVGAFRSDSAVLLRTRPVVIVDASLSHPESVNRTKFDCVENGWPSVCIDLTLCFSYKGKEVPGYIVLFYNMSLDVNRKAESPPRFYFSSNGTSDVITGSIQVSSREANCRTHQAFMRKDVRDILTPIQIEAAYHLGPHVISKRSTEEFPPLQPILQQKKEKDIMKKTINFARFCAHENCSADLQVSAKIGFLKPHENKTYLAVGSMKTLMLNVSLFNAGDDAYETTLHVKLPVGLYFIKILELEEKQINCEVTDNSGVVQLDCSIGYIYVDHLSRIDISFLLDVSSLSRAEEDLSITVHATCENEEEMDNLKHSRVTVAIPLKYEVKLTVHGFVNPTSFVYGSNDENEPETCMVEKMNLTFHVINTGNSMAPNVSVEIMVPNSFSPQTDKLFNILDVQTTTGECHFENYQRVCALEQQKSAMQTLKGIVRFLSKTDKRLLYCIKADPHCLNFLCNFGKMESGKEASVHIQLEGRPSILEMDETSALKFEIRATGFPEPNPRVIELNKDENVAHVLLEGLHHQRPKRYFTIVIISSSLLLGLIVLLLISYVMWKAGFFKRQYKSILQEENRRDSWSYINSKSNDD

`Cc1cc(C)c(-c2cncnc2N[C@@H](Cc2ccc(OC(=O)N(C)C)cc2)C(=O)O)c(C)c1` returned an IC50 against Integrin alpha-4/beta-1 of 100 nM. The same measure, in the same setting: in the case of `CN(C)C(=O)Oc1ccc(C[C@H](Nc2ncncc2-c2ccccc2C(F)(F)F)C(=O)O)cc1` it was 90 nM; in that of `Cc1ccccc1-c1cnc(N(C)C2CC2)nc1N[C@@H](Cc1ccc(OC(=O)N(C)C)cc1)C(=O)O`, 20 nM; in that of `Cc1ccsc1-c1cncnc1N[C@@H](Cc1ccc(OC(=O)N(C)C)cc1)C(=O)O`, 5 nM. The compound `COc1ccccc1-c1cncnc1N[C@@H](Cc1ccc(OC(=O)N(C)C)cc1)C(=O)O` showed an IC50 on Integrin alpha-4/beta-1 of 16 nM. The same measure, in the same setting: the value for `CN(C)C(=O)Oc1ccc(C[C@H](Nc2ncncc2-c2c(F)cccc2F)C(=O)O)cc1` was 27 nM; that for `Cc1ccccc1-c1cnc(N(C)CC(C)C)nc1N[C@@H](Cc1ccc(OC(=O)N(C)C)cc1)C(=O)O` was 7 nM; that for `CN(C)C(=O)Oc1ccc(C[C@H](Nc2ncncc2-c2cccc([N+](=O)[O-])c2)C(=O)O)cc1` was 180 nM. Still for that read-out and setting: the value for `CN(C)C(=O)Oc1ccc(C[C@H](Nc2ncncc2-c2cccc(Cl)c2Cl)C(=O)O)cc1` was 77 nM; that for `Cc1ccccc1-c1cnc(N2CCCCC2)nc1N[C@@H](Cc1ccc(OC(=O)N(C)C)cc1)C(=O)O` was 32 nM; that for `CN(C)C(=O)Oc1ccc(C[C@H](NC(=O)c2ccccc2)C(=O)O)cc1` was 130 nM. In turn, `CN(C)C(=O)Oc1ccc(C[C@H](Nc2ncncc2-c2cccs2)C(=O)O)cc1` displayed a half-inhibitory concentration (IC50) against Integrin alpha-4/beta-1 of 16 nM.

For the compound `CN(C)C(=O)Oc1ccc(C[C@H](Nc2ncncc2-c2ccccc2F)C(=O)O)cc1`, the IC50 against Integrin alpha-4/beta-1 was 18 nM. At Integrin alpha-4/beta-1, `CN(C)C(=O)Oc1ccc(C[C@H](Nc2ncncc2-c2ccncc2)C(=O)O)cc1` gave an IC50 of 85 nM. Still for that read-out and setting: in the case of `CCN(C)c1ncc(-c2ccccc2C)c(N[C@@H](Cc2ccc(OC(=O)N(C)C)cc2)C(=O)O)n1` it was 5.3 nM; in that of `Cc1ccccc1-c1cncnc1N[C@@H](Cc1ccc(OC(=O)N(C)C)cc1)C(=O)O`, 25 nM; in that of `CCN(CC)c1ncc(-c2ccccc2C)c(N[C@@H](Cc2ccc(OC(=O)N(C)C)cc2)C(=O)O)n1`, 5.7 nM. In the case of `Cc1noc(C)c1-c1cncnc1N[C@@H](Cc1ccc(OC(=O)N(C)C)cc1)C(=O)O`, the IC50 against Integrin alpha-4/beta-1 was under 1 nM. Consider `Cc1ccccc1-c1cnc(N(C)C2CCC2)nc1N[C@@H](Cc1ccc(OC(=O)N(C)C)cc1)C(=O)O`, for which the midpoint of inhibition against Integrin alpha-4/beta-1, the IC50, lay at 10 nM. As to `CCN(CC)c1ncc(-c2c(C)noc2C)c(N[C@@H](Cc2ccc(OC(=O)N(C)C)cc2)C(=O)O)n1`, the bioavailability in data set [1] worked out at 16%; in data set [3] it was 19%; in data set [6], 59%. For the same compound, the clearance in data set [2] is 6.73 mL/min/kg; in data set [8] it was 13.5 mL/min/kg. In addition, the half-life is 1.4 h in data set [4], 0.9 h in data set [10] and 1.1 h in [11]. In the data set on Ovis aries [5], the result was Active. Also, the result with Ovis aries [7] was inactive. Further, the results for the Vd (in the data set with Rattus norvegicus; in data set [9]; in data set [12]) were 0.346 L/kg, 1.29 L/kg and 0.524 L/kg, respectively. `CN(C)C(=O)Oc1ccc(C[C@H](Nc2nc(N(C)C3CCCCC3)nc3ccccc23)C(=O)O)cc1`: the IC50 against Integrin alpha-4/beta-1 came out at 8 nM. The compound `CN(C)C(=O)Oc1ccc(C[C@H](Nc2ncncc2-c2ccccc2)C(=O)O)cc1` returned an IC50 on Integrin alpha-4/beta-1 of 300 nM. `CN(C)C(=O)Oc1ccc(C[C@H](Nc2ncncc2-c2ccc[nH]2)C(=O)O)cc1`: the IC50 against Integrin alpha-4/beta-1 amounted to 75 nM. On Integrin alpha-4/beta-1, `Cc1ccccc1-c1cnc(N(C)C2CCN(C)CC2)nc1N[C@@H](Cc1ccc(OC(=O)N(C)C)cc1)C(=O)O` displayed a half-maximal inhibitory concentration (IC50) of 68 nM. Still for that read-out and setting: the value for `CN(C)C(=O)Oc1ccc(C[C@H](Nc2ncnc3ccccc23)C(=O)O)cc1` was 190 nM.

As to `Cc1ccccc1-c1cnc(N(C)C2CCCCC2)nc1N[C@@H](Cc1ccc(OC(=O)N(C)C)cc1)C(=O)O`, the minimal effective dose with Ovis aries [13] and in the data set on Ovis aries [16] was 10 mg/kg in each case. The compound further registered a bioavailability in data set [14] of 26%. Besides, the dose excreted in data set [15] was under 3%. Moreover, at Integrin alpha-4/beta-1, the IC50 is 20 nM. Regarding `CCCN(CC)c1ncc(-c2ccccc2C)c(N[C@@H](Cc2ccc(OC(=O)N(C)C)cc2)C(=O)O)n1`, at Integrin alpha-4/beta-1, the IC50 stood at 4.9 nM. In turn, `Cc1ccccc1-c1cnc(N(C)C)nc1N[C@@H](Cc1ccc(OC(=O)N(C)C)cc1)C(=O)O` gave a concentration for half-maximal inhibition (IC50) at Integrin alpha-4/beta-1 of 29 nM.

Consider `CN(C)C(=O)Oc1ccc(C[C@H](Nc2ncncc2-c2cccnc2)C(=O)O)cc1`, for which the midpoint of inhibition on Integrin alpha-4/beta-1, the IC50, lay at 130 nM.

`Cc1ccccc1-c1cnc(N(C)c2ccc(Cl)cc2)nc1N[C@@H](Cc1ccc(OC(=O)N(C)C)cc1)C(=O)O`: the IC50 against Integrin alpha-4/beta-1 amounted to 107 nM.
